Test results published in ChEMBL document CHEMBL5113379, “4-Oxooctahydroquinoline-1(2H)-carboxamides as hepatitis B virus (HBV) capsid core protein assembly modulators” (Bioorg Med Chem Lett, 2022).
pEC50: −log10 of the molar value. In brackets after ≈: the same amount, converted by molar mass. Activity calls are given as the source filed them. The rule behind the calls is not given here.

Experiments:
HepDES19 [1] = assay: Antiviral activity against HBV infected in human HepDES19 cells assessed as reduction in levels of intracellular core protein 2 uM measured by Western blot assay; format: functional, cell-based
How it was run: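 HepDES19 cells kept in tetracycline, then switched to tet-free medium to induce pgRNA transcription and HBV DNA replication; tet-maintained cells serve as negative control. Treatment with compound or DMSO started 24 h after tet removal and continued for 6 days. Intracellular core protein was detected by Western blot with an antibody against the C-terminal 14 residues of core, with β-actin as loading control.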

HepDES19 [2] = assay: Antiviral activity against HBV infected in human HepDES19 cells assessed as reduction of capsid associated HBV DNA 2 uM measured by agarose gel electrophoresis-based particle gel assay; format: functional, cell-based
How it was run: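 HepDES19 cells were kept with tetracycline to block pgRNA transcription (negative control) or without it to induce pgRNA transcription and HBV DNA replication. Compounds (1, 2 or 5 μM) or DMSO were added starting 24 h after tet removal and kept for 6 days.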

HepDES19 [3] = assay: Antiviral activity against HBV infected in human HepDES19 cells assessed reduction of amounts of encapsidated pgRNA 2 uM […] by northern blot hybridization assay; format: functional, cell-based
How it was run: (§1)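 In tet-inducible HepDES19 cells, pgRNA transcription was induced by tetracycline removal; tet-maintained cells were the negative control. Treatment with DMSO or compound at 2 or 5 μM began 24 h after tet removal and lasted 6 days. Encapsidated pgRNA was detected by Northern blot hybridization, with ribosomal RNA as loading control.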

[4] = Metabolic stability in human liver microsomes assessed as half-life; format: ADME, Microsome; conditions: for t1/2: microsomes
[5] = Metabolic stability in mouse liver microsomes assessed as half-life; format: ADME, Microsome; conditions: for t1/2: microsomes
[6] = Cytotoxicity against mouse […] measured by MTT assay; format: toxicity, cell-based, AML12HBV10
How it was run: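 Cytotoxicity was measured by MTT assay in the stable HBV line AML12HBV10, derived from immortalized mouse hepatocytes (AML12), and CC50 was determined.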

Hepatitis B virus = assay: Antiviral activity against HBV infected in mouse AML12HBV10 cells assessed as reduction in viral replication incubated for 48 hrs and measured by [alpha-32P]UTP-labeled radio-probe based dot blot hybridization assay; format: functional, organism-based
How it was run: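 The test used the stable HBV line AML12HBV10, derived from immortalized mouse hepatocytes (AML12). HBV replication was measured by dot blot hybridization and EC50 was determined.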

HepDES19 [7] = assay: Antiviral activity against HBV infected in human HepDES19 cells assessed reduction of amounts of encapsidated pgRNA 5 uM […] by northern blot hybridization assay; format: functional, cell-based; how it was run: as §1
[8] = Plasma protein binding in human; format: ADME, cell-free
[9] = Cmax in mouse at 10 mg/kg, po; format: ADME, organism-based; set-up: dose 10 mg/kg, route po; conditions: in vivo
[10] = AUClast in mouse at 10 mg/kg, po; format: ADME, organism-based; set-up: time 0 - last, dose 10 mg/kg, route po; conditions: in vivo
[11] = Half-life in mouse at 10 mg/kg, po; format: ADME, organism-based; conditions: in vivo
[12] = Plasma protein binding in mouse; format: ADME, cell-free
[13] = Solubility of the compound at pH 7; format: physicochemical; conditions: buffer
[14] = Solubility of the compound at pH 4; format: physicochemical; conditions: buffer
[15] = Half-life in mouse at 3 mg/kg, iv; format: ADME, organism-based; conditions: in vivo
[16] = Observed volume of distribution at steady state in mouse at 3 mg/kg, iv; format: ADME, organism-based; conditions: in vivo, read-out: Vdss
[17] = AUClast in mouse at 3 mg/kg, iv; format: ADME, organism-based; set-up: time 0 - last, dose 3 mg/kg, route iv; conditions: in vivo
[18] = Oral bioavailability in mouse at 10 mg/kg; format: ADME, organism-based; conditions: in vivo
[19] = Apparent permeability across apical to basolateral membrane in human Caco-2 cells; format: ADME, cell-based
[20] = Efflux ratio for apparent permeability across basolateral to apical side to apical to basolateral side in human Caco2 cells; format: ADME, cell-based; conditions: Caco-2
[21] = Apparent permeability across basolateral to apical membrane in human Caco-2 cells; format: ADME, cell-based
[22] = Hepatitis B virus, AML12HBV10, 48 h

| SMILES | CC50 ([6]; aml12hbv10) [µM] | pEC50 (Hepatitis B virus; [22]) | further results |
| --- | --- | --- | --- |
| COC(=O)C1=C(C)NC(c2ncc(F)cc2F)=N[C@H]1c1ccc(F)cc1Cl | – | – | Activity (HepDES19 [1]): Active; Activity (HepDES19 [2]): Active; Activity (HepDES19 [3]): Active |
| O=C(Nc1ccc(F)c(Cl)c1)c1cccc2c1OCCO2 | > 50 | 6.70 | t1/2 [4]: 1.7 min; t1/2 [5]: 6.6 min |
| O=C(Nc1ccc2ncsc2c1)c1cccc2c1OCCO2 | > 50 | < 5.00 | – |
| C[C@@H](NS(=O)(=O)c1cc2c(c(C(=O)Nc3ccc(F)c(Cl)c3)c1)OCCO2)c1ccncc1 | – | 4.87 | – |
| O=C(Nc1cc(Cl)nc(Cl)c1)c1cccc2c1OCCO2 | > 33.3 | 5.20 | – |
| O=C1CCN(C(=O)Nc2ccc(F)c(C(F)F)c2)[C@@H]2CCCC[C@H]12 | > 20 | 6.59 | t1/2 [4]: 69 min; t1/2 [5]: 35 min |
| O=C(NCc1ccc(F)cc1F)c1cccc2c1OCCO2 | > 20 | 5.34 | – |
| O=C(Nc1ccc(F)c(Cl)c1)n1[nH]c(=O)c2ccccc21 | > 100 | < 5.00 | – |
| O=C(Nc1ccc(O)c(Cl)c1)c1cccc2c1OCCO2 | > 100 | 5.01 | – |
| O=C(Nc1ccc(F)c(Cl)c1)c1cccc2ccoc12 | > 100 | 6.14 | t1/2 [4]: 61.2 min; t1/2 [5]: 6 min |
| N#Cc1ccc(NC(=O)c2cccc3c2OCCO3)cc1Cl | > 50 | 5.42 | – |
| O=C(Nc1ccc(F)c(Cl)c1)c1cccc2nccnc12 | > 12.5 | 5.62 | – |
| C[C@@H](NS(=O)(=O)c1ccc(F)c(C(=O)Nc2ccc(F)c(F)c2)c1)C1CC1 | – | – | Activity (HepDES19 [7]): Active |
| O=C(Nc1ccnc(Cl)c1)c1cccc2c1OCCO2 | > 100 | 5.33 | – |
| O=C1CCN(C(=O)Nc2ccc(F)c(Cl)c2)C2CCCCC12 (stereo in doubt; 61) | – | – | t1/2 [4]: 71 min; PPB [8]: 90%; Cmax [9]: 2727 ng/mL; AUClast [10]: 4516 ng·h/mL; t1/2 [5]: 56 min; t1/2 [11]: 42 min; PPB [12]: 94%; solubility [13]: 253 µM (≈ 82.2 µg/mL); solubility [14]: 239 µM (≈ 77.6 µg/mL); t1/2 [15]: 36 min; Vd [16]: 0.8 L/kg; AUClast [17]: 1952 ng·h/mL; F [18]: 69%; pEC50 (Hepatitis B virus; aml12hbv10): 6.34 |
| O=C(Nc1ccc(F)c(Cl)c1)c1cccc2c1OCCC2 | > 12.5 | 6.12 | – |
| O=C1CCN(C(=O)Nc2ccc(F)c(Cl)c2)c2ccccc21 | > 12.5 | 5.88 | t1/2 [4]: 47.2 min; t1/2 [5]: 10 min |
| O=C1CCN(C(=O)Nc2ccc(F)c(Cl)c2)[C@H]2CCCC[C@@H]12 (relative stereo) | – | – | Papp A→B [19]: 14.7 ×10⁻⁶ cm/s; half-life ([4]; liver microsomes): 56.8 min; half-life ([5]; liver microsomes): 32 min; CC50 ([6]; AML12HBV1 cells): > 100 µM; efflux ratio [20]: 0.5; Papp B→A [21]: 7.8 ×10⁻⁶ cm/s; pEC50 (Hepatitis B virus; aml12hbv10): 6.15 |
| O=C(Nc1ccc(F)c(Cl)c1)c1cccc2c1OCC2 | 4.6 | 5.66 | – |
| O=C(Nc1ccc2c(c1)CCC2)c1cccc2c1OCCO2 | > 50 | < 5.00 | – |
| O=C1CCCN(C(=O)Nc2ccc(F)c(Cl)c2)c2ccccc21 | > 100 | < 5.00 | – |
| O=C(Nc1ccc(N2CCOCC2)c(Cl)c1)c1cccc2c1OCCO2 | > 25 | < 5.00 | – |
| O=C(Nc1ccc(F)c(Cl)c1)N1CCOc2ccccc21 | > 100 | 6.28 | t1/2 [4]: 14.7 min; t1/2 [5]: < 4 min |
| O=C1CCN(C(=O)Nc2cccc(Cl)c2)[C@@H]2CCCC[C@H]12 | > 20 | 6.66 | – |
| O=C(Nc1ccc(C(F)(F)F)c(Cl)c1)c1cccc2c1OCCO2 | > 50 | 5.80 | t1/2 [4]: 44.4 min; t1/2 [5]: 6.9 min |
| O=C1CCN(C(=O)Nc2ccc(F)c(Cl)c2)C2CCCCC12 (stereo not drawn) | – | – | t1/2 [4]: 5 min; t1/2 [5]: 7.8 min; pEC50 (Hepatitis B virus; aml12hbv10): 5.74 |
| O=C(Nc1cc(F)c(F)c(F)c1)c1cccc2c1OCCO2 | > 100 | 6.55 | – |
